High-throughput results (PubChem)
MBD2 inh = MBD2-methylated oligo binding inhibition; Q9UBB5; inhibition, % at 4.4 µM; TR-FRET, MBD2 binding to methylated oligonucleotide; hit rate 0.31% among 370,000; AID 686964; in the data active means inhibition above about 13%
Rin1 Abl inh = blocks binding of human Rin1 to Abl. hit rate 0.4% among 360,000. inhibition, % at 7.35 µM. P00519+Q13671. TR-FRET Rin1/Abl binding, biochemical. AID 588664; in the data active means inhibition above about 5%, passing the limit was not always enough
TDP2 inh = blocks human TDP2 phosphodiesterase activity | hit rate 0.34% among 370,000 | recombinant TDP2, T5PNP hydrolysis, p-nitrophenol absorbance 415 nm | inhibition, % at 12.8 µM;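 active means inhibition above the mean of all tested compounds plus 3 SD, set per campaign, cut at about 25% in these data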;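 further: 0% = DMSO with enzyme and 100% = buffer with substrate but no TDP2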
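Read-out basis: percent inhibition. System: recombinant human TDP2. Buffer or medium: Mg2+-containing Tris-HCl buffer, pH 7.5. Repeats: single replicate. Timing: reaction 2 h, 37 °C. Benchmarks: high control without enzyme, low control DMSO plus TDP2. Probe or stimulus: 5 mM T5PNP. Doses: 12.8 µM only. Measured by: epi absorbance of p-nitrophenol freed from T5PNP by hydrolysis.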
LEDGF integ inh = blocks HIV-1 LEDGF/p75-dependent DNA integration; TR-FRET IN-LEDGF/p75 DNA integration, Eu/Cy5; hit rate 0.64% among 370,000; inhibition, % at 3.7 µM; AID 743269;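 active means inhibition above the screen-wide mean plus 3 SD, cut at about 13% in these data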;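 further: signal is the Cy5 over europium emission ratio at 671 and 618 nm; 0% = plate median of compound wells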
UHRF1 MBD2 ctr = blocks human UHRF1 binding to methylated DNA; Q96T88; UHRF1 binding to methylated oligo, TR-FRET; inhibition, % at 4.4 µM; hit rate 0.75% among 370,000; in the data active means inhibition above about 21%;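 further: UHRF1 SRA domain binding a hemimethylated CpG hairpin DNA probe; 0% = median of test compound wells and 100% = reference inhibitor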
Target sequence (Q96T88 whole entry, looked up, the tested form may be a part): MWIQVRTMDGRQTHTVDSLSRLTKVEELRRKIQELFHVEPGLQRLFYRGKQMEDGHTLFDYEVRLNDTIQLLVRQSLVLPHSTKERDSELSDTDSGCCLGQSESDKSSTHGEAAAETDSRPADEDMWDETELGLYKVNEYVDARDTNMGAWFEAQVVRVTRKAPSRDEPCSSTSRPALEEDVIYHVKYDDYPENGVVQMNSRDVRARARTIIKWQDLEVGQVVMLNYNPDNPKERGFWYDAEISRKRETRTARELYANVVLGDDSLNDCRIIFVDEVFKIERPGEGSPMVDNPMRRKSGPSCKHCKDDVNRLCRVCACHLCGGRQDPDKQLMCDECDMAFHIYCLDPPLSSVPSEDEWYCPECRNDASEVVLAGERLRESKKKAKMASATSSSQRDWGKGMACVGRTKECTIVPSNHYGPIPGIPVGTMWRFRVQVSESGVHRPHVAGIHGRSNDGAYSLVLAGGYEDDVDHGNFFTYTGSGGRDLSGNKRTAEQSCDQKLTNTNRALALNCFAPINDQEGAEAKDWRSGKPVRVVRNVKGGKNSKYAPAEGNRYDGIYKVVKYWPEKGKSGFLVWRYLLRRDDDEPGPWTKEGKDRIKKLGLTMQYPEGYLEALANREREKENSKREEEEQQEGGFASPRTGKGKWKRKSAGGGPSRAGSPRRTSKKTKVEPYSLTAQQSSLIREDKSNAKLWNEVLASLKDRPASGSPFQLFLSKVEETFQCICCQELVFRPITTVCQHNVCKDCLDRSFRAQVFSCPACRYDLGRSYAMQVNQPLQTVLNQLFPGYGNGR
* = called active by the depositor; / = no result shown. Only some compounds are listed: those with a hit (about 1.9% of all), similar ones and a draw of the others.

SMILES | MBD2 inh | Rin1 Abl inh | TDP2 inh | LEDGF integ inh | UHRF1 MBD2 ctr
CCN(c1ccccc1)c1nc(=O)c2cccnc2s1 | 2.1 | 1.5 | 0.5 | 1.1 | -2.0
COc1cccc(CNC(=O)CCC2CCCN(C(=O)c3ccoc3)C2)c1 (configuration not stated) | 11.4 | 5.6 | 1.3 | -5.4 | 24.8*
O=C(COC(=O)CCc1c[nH]c2ccccc12)NCc1ccc2c(c1)OCO2 | -0.8 | 2.4 | -0.6 | 3.4 | 64.3*
COc1ccc2ccccc2c1-c1c(C(=O)c2ccc(Br)cc2)[nH]c(N)c1C(=O)NC1CCCCC1 | 1.3 | / | -6.8 | 2.0 | -0.1
O=C(NCc1ccccc1)c1ccc2nc(-c3ccco3)c(-c3ccco3)nc2c1 | -9.7 | 5.9 | 18.8 | 26.7* | -4.4
COC(=O)c1ccc2nc(-c3cccc(Br)c3)c(Cc3ccsc3)n2c1 | 8.4 | 2.5 | 2.5 | 1.6 | 21.5*
O=C(COc1cccnc1[N+](=O)[O-])N1CCN(C(=O)c2ccco2)CC1 | 3.7 | -3.6 | -3.7 | -5.6 | 25.2*
CN(CC(=O)Nc1ccc(F)c(F)c1F)C(=O)/C=C/c1ccco1 | 5.7 | 0.6 | -5.8 | -0.4 | 0.0
O=C1NC(=S)SC1=C1CCCC1 | 4.3 | -1.6 | 2.0 | 8.0 | 21.3*
COc1ccc2c(c1)cc1c(=O)n(CC(=O)NCCCN3CCOCC3)nc(C)n12 | 0.5 | -6.0 | -7.1 | -1.6 | -3.1
CC(C)c1ccc(C(C(C(=O)c2ccccc2)N2CCOCC2)N2CCOCC2)cc1 (configuration not stated) | 4.9 | 3.0 | 5.8 | -1.0 | 46.9*
Cc1ccc(-c2nc(C(Cl)Cl)c3ccccc3n2)cc1 | 3.9 | -5.4 | 10.0 | -0.6 | 47.2*
COC(=O)c1ccc2nc(-c3ccc(OC)c(OC)c3)c(Cc3ccc(OC)cc3C)n2c1 | 11.6 | -1.9 | -3.1 | -3.2 | 21.2*
Cc1ccc2cc(CN(CC3CCCO3)C(=O)Nc3ccccc3F)c3nnnn3c2c1 (configuration not stated) | 1.9 | 5.0 | -9.3 | 3.9 | -0.8
COc1ccc(Nc2cccc3ccccc23)cc1 | 3.3 | 0.7 | -1.2 | 3.5 | 21.3*
CS(=O)(=O)N(CC(=O)Nc1ccc(S(=O)(=O)N2CCCC2)cc1)c1ccccc1F | -6.0 | 5.8 | 0.5 | 2.7 | -0.8
CN1C(=O)C(=C2CCCCCC2)SC1=S | 6.7 | -5.1 | -2.0 | 3.6 | -0.3
N#Cc1c(N)sc(=S)c2c1CCCCC2 | 10.0 | 0.8 | 10.8 | 19.2* | 21.1*
COC(=O)c1ccc2nc(-c3cccc(Cl)c3)c(Cc3cccc(Cl)c3)n2c1 | 5.2 | / | 9.7 | 0.8 | 23.1*
Cc1ccc2nc(-c3ccc(F)cc3)c(Cc3ccccc3C(F)(F)F)n2c1 | 8.4 | 1.5 | 5.0 | 0.5 | 21.8*
CCCCn1nc(NC(=O)CC)c2cc3cc(OC)ccc3nc21 | 10.9 | 1.0 | -17.6 | -2.0 | 22.3*
Cc1cc(C(=O)Nc2ccc([N+](=O)[O-])cn2)cs1 | 4.0 | -0.8 | 4.0 | -0.9 | 1.4
Cc1ccccc1CN1[C@@H](C)[C@H](c2ccccc2)Oc2cccc(NCCc3ccccc3)c2S1(=O)=O | 2.4 | / | 5.2 | 2.8 | 20.7*
CCCCOCCCNC(=O)C[C@H]1C[C@@]2(C(=O)OCC)CCCC3=C2N(CCC3)C1=O | -4.5 | / | -10.8 | 4.1 | -1.2
Cc1[nH]n(-c2ccccc2)c(=O)c1C(c1ccccc1[N+](=O)[O-])C(C#N)C#N (configuration not stated) | -3.1 | 0.9 | 74.9* | 6.8 | -0.1
SMILES | MBD2 inh | Rin1 Abl inh | TDP2 inh | LEDGF integ inh | UHRF1 MBD2 ctr
Cc1ccc(-c2c(NC(=O)Nc3ccc(F)cc3)nc3ncccn23)cc1 | 0.2 | / | 3.3 | 4.6 | -0.8
Cc1ccc(S(=O)(=O)N(C)C)cc1NC(=O)CCc1c[nH]c2ccccc12 | 5.1 | -0.7 | -8.0 | 3.8 | -2.4
CC(=C\C=O)/C(C)=C/CC[C@@H]1O[C@@H]2C[C@@H]3O[C@](C)(C[C@H]4C[C@H](O)[C@@H]5O[C@@H]6C[C@H](O)[C@@H](C)O[C@@]6(C)CC[C@H]5O4)[C@@H](O)CC[C@@]3(C)O[C@H]2[C@@H](O)[C@@H]1C | 8.2 | / | -1.4 | 0.9 | 5.0
CC(C)CN1C(=O)[C@]2(CC(=O)N(C)C2c2ccccc2)c2cc(-n3cc(CO)nn3)ccc21 (some centres not stated) | 1.2 | / | -10.4 | 5.2 | 6.7
O=C(Nc1ccc(Oc2cccc(C(F)(F)F)c2)nc1)c1ccccc1 | 0.6 | -1.2 | 3.3 | -2.7 | -0.3
CCOc1ccccc1CNC(=O)c1nn(C)c2c1CS(=O)(=O)c1ccccc1-2 | 4.3 | -3.2 | -13.7 | 2.5 | 25.6*
COC(=O)CCc1sc(Nc2ccccc2)nc1-c1ccc(OC)cc1 | 3.7 | 2.1 | -0.7 | -2.1 | 36.6*
C[C@H]1CN([C@@H](C)CO)C(=O)c2cc(C#CCC3CCCC3)cnc2O[C@@H]1CN(C)C(=O)CC1CC1 | 5.0 | 0.1 | 1.7 | 3.3 | 21.7*
Cc1ccc(S(=O)(=O)N2CCCCC2)cc1C(=O)NCc1ccccn1 | 0.6 | 2.2 | 14.4 | -0.8 | -2.7
COC(=O)C1CCCN(C(=O)C2CCN(S(=O)(=O)c3cccs3)CC2)C1 (configuration not stated) | 0.1 | / | -3.5 | 2.1 | 2.3
N#Cc1cc(Cl)c(N2CCOCC2)cc1C#N | 8.6 | 0.0 | 0.8 | -0.9 | 13.8
CCN(CC)S(=O)(=O)c1cccc(NC(=O)COC(=O)C2COc3ccccc3O2)c1 (configuration not stated) | 0.3 | 2.3 | 9.0 | 0.8 | 23.7*
O=C(Cc1nnc(NC(=O)c2ccccc2)s1)N/N=C/c1ccc(O)cc1 | -4.6 | -3.0 | 9.6 | -0.7 | -1.9
CCc1noc(C)c1C(=O)NNC(=O)c1nn(C)c(=O)c2ccccc12 | 2.1 | 0.1 | 9.1 | -5.0 | 29.9*
Cc1cc(NC(=O)CSc2ccc3nnc(CCNC(=O)c4ccccc4)n3n2)no1 | -2.3 | -0.7 | 5.8 | -4.2 | -0.9
COCOCCn1cc(CN2CCS(=O)(=O)N(Cc3ccc(-c4ccncc4)cc3)C(CC(C)C)C2=O)nn1 (configuration not stated) | 5.1 | -2.8 | -4.3 | 0.9 | 24.2*
COC(=O)c1cccc(Cn2ccc3ccc(-c4ccc5ccn(C(=O)c6ccc(C)cc6)c5c4)cc32)c1 | 1.1 | / | 10.3 | 2.3 | -1.7
NC(=O)CC(NC(=O)c1ccccc1)c1ccc(NCCN2CCCCC2)c([N+](=O)[O-])c1 (configuration not stated) | -16.0 | -5.4 | -0.6 | 1.8 | -7.3
CCc1ccc(CNC(=O)c2nn(C)c3c2CS(=O)(=O)c2ccccc2-3)cc1 | -7.9 | 1.4 | -3.1 | -5.7 | 1.2
COc1ccc(-n2cnnc2SCC(=O)Nc2nc(C)c(Cl)cc2Cl)cc1 | -5.1 | -1.9 | 13.8 | 3.1 | -0.5
Cc1cc2oc(=O)c3c(c2cc1OC(=O)c1ccco1)CCCC3 | -4.1 | 1.0 | 1.2 | -1.8 | -1.6
CCOC(=O)c1c(S(=O)(=O)N2c3ccccc3CC2C)c(C)n(C)c1C (configuration not stated) | -0.4 | 0.4 | -8.7 | -1.8 | 4.8
Cc1cc(C)c(C)c(S(=O)(=O)N2CCN(C)CC2)c1C | 3.8 | 2.6 | -5.4 | -2.0 | 39.4*
COC(=O)c1cc(NC(=O)NC2CCCCN(Cc3ccc(Cl)cc3)C2=O)cc(C(=O)OC)c1 (configuration not stated) | -2.9 | / | 0.2 | 7.2 | -1.1
N#CC1=C(N)Oc2n[nH]c(-c3cccs3)c2C1c1ccncc1 (configuration not stated) | -2.1 | 1.4 | 15.9 | -0.2 | -10.3
CCN(C(=O)C1CCN(c2ncccn2)CC1)c1ccccc1 | 1.4 | / | 9.2 | 1.5 | -0.6
